Consider 4 compounds from article PMC12064631 (Clinical Pharmacokinetics, 2025).

The format of data set [1] is in vivo, human (Chinese patients with type 2 diabetes). The settings on record: for AUC(0-inf) / AUC(0-t) / AUC / Tmax / Vd/F / half-life / k el / Cmax: human, plasma; for AUC(0-inf) / AUC(0-t) / AUC / Tmax / Vd/F / half-life / k el: oral; for AUC(0-inf): AUCinf; for AUC(0-inf) / AUC(0-t) / AUC / Vd/F / half-life / k el / %AUC_ex,ss / CLss/F / Cmin,ss / %AUC_ex / CL/F: mean (SD); for AUC(0-t): AUClast; for AUC: AUCtau; for Tmax: median (range); for Vd/F: Vz/F; for k el: λz; for Cmax: po. In a few lines: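 Fasting oral tablets of 50, 100 or 200 mg were given once daily on days 1 and 3–9 (eight doses). Plasma was spun at 1700 ± 50 g, 4 °C, 10 min, acidified with 50% acetic acid (1:100) and stored ≤ –60 °C. Analysis was by validated LC-MS/MS (1.00–2000 ng/mL; LLOQ 1.00 ng/mL). Individual parameters and accumulation ratio came from noncompartmental analysis using actual sampling times.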

The subject of a further data set is DPP‐9. Particulars: cited from earlier work.
Another data set has as its system DPP‐2. Particulars: cited from earlier work.
Data set [2] has as its target T1, DPP-4 (Homo sapiens, UniProt P27487). Nature of the data set: Inhibition of plasma DPP-4 activity after single and multiple doses of DBPR108. It is filed as in vivo, human (Chinese patients with type 2 diabetes). In a few lines:
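Chinese adults with type 2 diabetes (HbA1c 7.0–9.5%, BMI 19–35 kg/m2), 10 per group. Oral tablets of 50, 100 or 200 mg were given fasting, once daily on days 1 and 3–9. Plasma was spun at 1300 ± 50 g, 2–8 °C, 10 min and stored ≤ –60 °C. DPP-4 activity was read on a microplate reader (LLOQ 21.23 μU/mL), with % inhibition taken from baseline.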

The next data set concerns diet-induced obese mice. The settings on record: DBPR108 in combination with metformin; cited from earlier work.
For data set [3], the system named is fibroblast activation protein. Particulars: cited from earlier work.
For data set [4] the following is noted: single dose of 100 mg, healthy subjects, cited from earlier work.
For data set [5], the system named is DPP-4 activity in the plasma. Particulars: plasma of humans, rodents, dogs, and monkeys, range over species; cited from earlier work.
For data set [6], the target named is T1, DPP-4. Nature of the data set: PK-PD relationship between DPP-4 inhibition and DBPR108 exposure. It is filed as in vivo, human (Chinese patients with type 2 diabetes). In short, it runs like this:
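Each patient's plasma drug level (LC-MS/MS) was paired with plasma DPP-4 % inhibition, after one dose and after repeated once-daily oral dosing at 50–200 mg. Linear correlation with exposure was assessed, and inhibition versus concentration was fitted with an Emax model giving Emax and EC50. Only patients with evaluable PK and PD data were included.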

The subject of a further data set is active GLP-1. Nature of the data set: Plasma active GLP-1 level after single and multiple doses of DBPR108. It is filed as in vivo, human (Chinese patients with type 2 diabetes). The settings on record: for Emax,GLP-1 (active GLP-1): mean (SD). In short, it runs like this: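 Patients with type 2 diabetes, 10 per group, received oral tablets of 50, 100 or 200 mg fasting, once daily on days 1 and 3–9. Plasma was spun at 1300 ± 50 g, 2–8 °C, 10 min and stored ≤ –60 °C. Active GLP-1 was measured by MSD V-PLEX kit (LLOQ 0.182 pM). Emax and time to Emax were taken per group, and correlation with exposure was checked.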

The test system of the next data set is DPP‐8. The settings on record: cited from earlier work.
A short description of a further data set: Safety assessment. Format: in vivo, human (Chinese patients with type 2 diabetes). In short, it runs like this: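 Treatment-emergent adverse events were recorded as a secondary outcome in all patients dosed at least once. Dosing was oral tablets of 50, 100 or 200 mg, fasting, once daily on days 1 and 3–9. Patients were grouped by the dose actually received.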

Another data set relates to DPP‐4. Particulars: cited from earlier work.
For data set [7] the following is noted: large clinical trials, rare; cited from earlier work.
The subject of data set [8] is DPP-4. Particulars: 168 h post single dose of 25 mg, healthy Japanese subjects; cited from earlier work.
The mark [9] stands for this setting: 50 mg, multiple doses 50 mg once daily.
Setting [10] is: 100 mg, multiple doses 100 mg once daily.
Setting [11] is: 200 mg, multiple doses 200 mg once daily.
Setting [12] is: multiple doses 50 mg once daily.
The mark [13] stands for this setting: multiple doses 100 mg once daily.
The mark [14] stands for this setting: multiple doses 200 mg once daily.
[15] abbreviates: multiple doses, range over 50-200 mg groups.
Where [16] appears, read: single dose and multiple doses, 50 mg to 200 mg, linear regression.

Several values for one entry are separate records, joined by “and”; a condition that tells them apart may be missing. Equal values may be shown once. Read-outs that look alike come from different tables or passages of the source. A value given as a limit tells only on which side of the number the result lay.

T1 sequence (P27487 39-766): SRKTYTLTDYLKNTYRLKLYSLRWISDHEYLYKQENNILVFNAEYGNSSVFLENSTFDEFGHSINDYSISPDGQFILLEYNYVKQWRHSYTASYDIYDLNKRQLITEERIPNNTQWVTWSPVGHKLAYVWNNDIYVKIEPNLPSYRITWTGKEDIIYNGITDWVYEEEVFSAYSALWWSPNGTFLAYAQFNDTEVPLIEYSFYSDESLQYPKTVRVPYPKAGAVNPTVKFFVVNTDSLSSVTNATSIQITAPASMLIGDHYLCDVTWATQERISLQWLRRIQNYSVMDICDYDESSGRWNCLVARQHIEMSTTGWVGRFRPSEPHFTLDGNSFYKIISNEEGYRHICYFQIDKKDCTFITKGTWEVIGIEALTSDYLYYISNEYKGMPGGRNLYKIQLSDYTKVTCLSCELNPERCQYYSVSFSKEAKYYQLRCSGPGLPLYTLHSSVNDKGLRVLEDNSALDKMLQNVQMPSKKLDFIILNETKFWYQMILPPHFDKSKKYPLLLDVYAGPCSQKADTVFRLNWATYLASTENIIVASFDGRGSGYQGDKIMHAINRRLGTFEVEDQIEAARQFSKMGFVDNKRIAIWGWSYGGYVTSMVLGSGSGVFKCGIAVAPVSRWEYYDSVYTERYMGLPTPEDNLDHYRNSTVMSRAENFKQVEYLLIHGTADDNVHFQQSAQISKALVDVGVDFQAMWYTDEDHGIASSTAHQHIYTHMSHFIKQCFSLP

The AUC(0-inf) is total exposure, with the tail of the curve extrapolated. Broadly, the AUC(0-t) is exposure summed from dosing to a finite time, without extrapolation to infinity. What is called AUC is the area under the concentration-time curve, a measure of exposure. A word on the Vd/F: it is the apparent distribution volume after extravascular dosing. A word on the half-life: it is the time in which the quantity being followed falls by half. Read a low half-life as rapid decline. The IC50 is the point on the concentration scale where inhibition reaches its midpoint. A word on the EC50: it is the midpoint of the concentration-response curve. A high value points to a need for much substance. `CC(C)(CC(=O)N1CCCC1)NCC(=O)N1C[C@@H](F)C[C@H]1C#N` [DBPR108, (2S,4S)-1-[2-(1,1-dimethyl-3-oxo-3-pyrrolidin-1-yl-propylamino)acetyl]-4-fluoro-pyrrolidine-2-carbonitrile]: the “Dose proportionality of exposure (power model)” value in [1] (50 mg to 200 mg, single dose and multiple doses) was “increased dose proportionally”. Also, in [1] (dosing on days 1 and 3-9), the “Steady state achieved on” value turned out to be 7 days. Further, the AUC(0-inf) in [1] (50 mg, single dose 50 mg) worked out at 792 ng·h/mL; in data set [1] (100 mg, single dose 100 mg) it was 1530 ng·h/mL; in data set [1] (200 mg, single dose 200 mg), 3400 ng·h/mL. The AUC(0-t) in data set [1] (50 mg, single dose 50 mg) is 780 ng·h/mL; in [1] (100 mg, single dose 100 mg) it was 1500 ng·h/mL; in data set [1] (200 mg, single dose 200 mg), 3280 ng·h/mL. Also, the exposure (AUC) came out at 770 ng·h/mL in data set [1] (50 mg, single dose 50 mg); 1450 ng·h/mL in [1] (100 mg, single dose 100 mg); 3120 ng·h/mL in data set [1] (200 mg, single dose 200 mg). Further, the Tmax was 1.5 h in data set [1] (50 mg, single dose 50 mg); 4.5 h in [1] (100 mg, single dose 100 mg); 4.5 h in data set [1] (200 mg, single dose 200 mg); 4.48 (range 1–6) h in data set [4] (median (range)). For the same compound, the Vd/F was 806 L in [1] (setting [9]); 479 L in data set [1] (50 mg, single dose 50 mg); 896 L in data set [1] (setting [10]); 1010 L in [1] (100 mg, single dose 100 mg); 894 L in [1] (setting [11]); 1070 L in data set [1] (200 mg, single dose 200 mg). Besides, the half-life in data set [1] (50 mg, t½, single dose 50 mg) is 5 h; in [1] (50 mg, t½,ss, multiple doses 50 mg once daily), 8 h; in [1] (100 mg, t½, single dose 100 mg) it was 9.6 h; in data set [1] (100 mg, t½,ss, multiple doses 100 mg once daily), 7.4 h; in data set [1] (200 mg, t½, single dose 200 mg), 12.3 h; in data set [1] (200 mg, t½,ss, multiple doses 200 mg once daily) it was 10.2 h. Further, the k el is 3.56e-05 s⁻¹ in data set [1] (setting [9]); 5e-05 s⁻¹ in data set [1] (50 mg, single dose 50 mg); 4.03e-05 s⁻¹ in data set [1] (setting [10]); 3.61e-05 s⁻¹ in data set [1] (100 mg, single dose 100 mg); 2.69e-05 s⁻¹ in [1] (setting [11]); 2.78e-05 s⁻¹ in data set [1] (200 mg, single dose 200 mg). The Cmax was 151 ng/mL in data set [1] (50 mg), 239 ng/mL in data set [1] (100 mg), 474 ng/mL in data set [1] (200 mg) and 218.8 (101.8) ng/mL in data set [4] (mean (SD)). The “%AUC_ex,ss” value in data set [1] (setting [12]) is recorded as 4.48 (4.09) %; in data set [1] (setting [13]) it was 2.33 (3.04) %; in [1] (setting [14]), 3.17 (3.44) %. The CLss/F in data set [1] (setting [12]) was 76.0 (23.3) L/h; in [1] (setting [13]) it was 76.4 (22.3) L/h; in data set [1] (setting [14]) it was 64.6 (16.7) L/h. The “Cmin,ss” value was 3.2 (1.6) ng/mL in data set [1] (setting [12]), 5.6 (2.9) ng/mL in data set [1] (setting [13]) and 18.3 (16.8) ng/mL in [1] (setting [14]). For the same compound, the “Accumulation ratio (Rac)” value in data set [1] (multiple doses, range over the 50-, 100-, 200-mg groups) is 0.85 to 1.3 and 0.85–1.3. In [1] (once-daily dosing, 50-200 mg), the “Steady state reached after” value is reported as “four”. The “%AUC_ex” value is given as 1.5 (0.9) % in data set [1] (single dose 50 mg), 2.3 (1.4) % in [1] (single dose 100 mg) and 3.2 (3.2) % in [1] (single dose 200 mg). For the same compound, the CL/F in data set [1] (single dose 50 mg) was 66.6 (16.5) L/h; in [1] (single dose 100 mg), 72.9 (26.2) L/h; in data set [1] (single dose 200 mg), 63.3 (17.0) L/h. Besides, the 50% inhibitory concentration (IC50) in the data set on DPP‐9 is > 50 nM; with DPP‐2, > 50 nM; in [3], > 50 nM; in data set [5], 4.1 to 20.4 nM; in the data set on DPP‐8, > 50 nM; with DPP‐4, 15 nM. Besides, the “maximum inhibitory efficacy of DPP-4” value at DPP-4 [2] (setting [15]) was 62.1 to 89.4%. Further, at DPP-4 [2] (setting [15]), the “time to Emax,DPP-4” value lay in the range of 3 to 4 h. Also, the “median time to Emax of DPP-4” value amounted to 2 h at DPP-4 [2] (single dose 50 mg), 4 h at DPP-4 [2] (single dose 100 mg) and 6 h on DPP-4 [2] (single dose 200 mg). Also, the Glucose tolerability entry in the data set with diet-induced obese mice is listed as “improved glucose tolerability”. For the same compound, in data set [4] (mean (SD)), the t½ is reported as 8.2 (8.6) h. The compound also had an EC50 at DPP-4 [6] (EC50 (Emax model), after a single administration, DPP-4 inhibition versus plasma concentration) of 323 nM. Further, the “Emax,DPP-4 (Emax model)” value at DPP-4 [6] (after multiple doses, DPP-4 inhibition versus plasma concentration) is 106.19%. Further, the Emax worked out at 120% on DPP-4 [6] (read-out: Emax,DPP-4 (Emax model), after a single administration, DPP-4 inhibition versus plasma concentration) and 106% at DPP-4 [6] (read-out: Emax,DPP-4 (Emax model), after multiple doses, DPP-4 inhibition versus plasma concentration). In addition, the “Correlation between DPP-4 inhibition and DBPR108 exposure” value on DPP-4 [6] (setting [16]) is reported as “linear correlation was observed”. For the same compound, the “Active GLP-1 levels after administration” value in the data set on active GLP-1 (after DBPR108 administration, 50-200 mg) was “increased”. Moreover, the “Emax,GLP-1 (active GLP-1)” value in the data set with active GLP-1 (setting [12]) is 5.7 (2.2) pM; in the data set on active GLP-1 (setting [13]) it was 6.6 (2.3) pM; with active GLP-1 (setting [14]), 5.8 (3.2) pM; in the data set on active GLP-1 (single dose 50 mg), 4.5 (1.6) pM; in the data set with active GLP-1 (single dose 100 mg) it was 4.8 (1.4) pM; with active GLP-1 (single dose 200 mg), 5.5 (2.1) pM. Besides, the “median time to Emax,GLP-1” value in the data set on active GLP-1 (setting [15]) was 6 to 7 h; in the data set with active GLP-1 (single dose 50 mg), 8 h; in the data set on active GLP-1 (single dose 100 mg) it was 12 h; in the data set on active GLP-1 (single dose 200 mg) it was 12 h. The “Correlation between changes in plasma active GLP-1 and DBPR108 exposure” value with active GLP-1 (setting [16]) was “no linear correlation was noted”. Also, in “Safety assessment” (50-200 mg once daily, eight doses), the Tolerability entry is recorded as “well tolerated”. The Cardiovascular adverse events result in “Safety assessment” (all 30 patients) is listed as “no cardiovascular adverse events were observed”. Further, in “Safety assessment” (all 30 patients), the “Severe TEAEs, serious TEAEs, TEAEs leading to treatment interruption or discontinuation” value is recorded as “No severe TEAEs, serious TEAEs, or TEAEs leading to treatment interruption or discontinuation occurred”. Further, in the data set “Safety assessment” (all 30 patients), the “TEAE white blood cell count increase, n [%]” value is 1 [3.3%]. Besides, the “Patients with treatment-emergent adverse events (TEAEs)” value in “Safety assessment” (all 30 patients, 50-200 mg) turned out to be 20%.

In the case of `Cn1c(=O)cc(N2CCC[C@@H](N)C2)n(Cc2ccccc2C#N)c1=O` [alogliptin], the Risk of pancreatitis result in data set [7] is given as “increased risks of pancreatitis were observed”.

With `CS(=O)(=O)n1cc2c(n1)CN([C@H]1CO[C@H](c3cc(F)ccc3F)[C@@H](N)C1)C2` [omarigliptin], in the data set with DPP-4 [8], the “Emax,DPP-4” value was 86.0%.

For the compound `N[C@@H](CC(=O)N1CCn2c(nnc2C(F)(F)F)C1)Cc1cc(F)c(F)cc1F` [sitagliptin], the Risk of pancreatitis result in [7] was “increased risks of pancreatitis were observed”.
